Assay [1] deals with Cysteinyl leukotriene receptor 1 (Cavia porcellus). Put plainly: Antagonist activity tested against Cysteinyl leukotriene D4 receptor.
Assay [2] concerns the target T1, Cysteinyl leukotriene receptor 1 (Cavia porcellus) (UniProt Q2NNR5).
T1 sequence (whole entry): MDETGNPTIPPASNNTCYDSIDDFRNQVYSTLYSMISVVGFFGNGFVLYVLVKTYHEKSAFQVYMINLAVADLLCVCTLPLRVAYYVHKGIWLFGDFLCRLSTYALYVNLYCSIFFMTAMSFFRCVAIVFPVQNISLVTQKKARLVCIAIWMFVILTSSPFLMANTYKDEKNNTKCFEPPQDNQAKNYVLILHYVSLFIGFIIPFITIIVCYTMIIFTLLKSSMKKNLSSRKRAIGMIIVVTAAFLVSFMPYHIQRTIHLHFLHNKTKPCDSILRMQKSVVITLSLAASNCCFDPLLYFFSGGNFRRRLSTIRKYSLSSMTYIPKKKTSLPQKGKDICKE
Put plainly: Antagonistic activity against leukotriene D4 (LTD4) receptor. In kind it is functional. The method, boiled down:
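Isolated tissue strips in baths of physiological salt solution (mM: NaCl 118.2, NaHCO₃ 24.8, dextrose 10.0, Ca²⁺ 1.2) at 37 °C, gassed with 95% O₂/5% CO₂, under 0.5 g resting tension. Cumulative LTD₄ concentration–response curves were recorded. Each antagonist was in contact with the tissue for 30 min before the final LTD₄ curve.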

Structures are written as SMILES. The source made the active and inactive calls. The rule behind the calls is not given here.

By pKB is commonly meant −log10 of the KB, conventionally taken in molar units. On to `c1cc(-c2nnn(CCCCc3nnn[nH]3)n2)ccc1OCCCCc1nn[nH]n1`, for which the pKB entry in assay [1] is “inactive”.

In assay [1], `c1ccc(CCCCn2nnc(-c3ccc(OCCCCc4nnn[nH]4)cc3)n2)cc1` showed a pKB of 5.8.

In turn, `O=C(O)c1cccc(Cn2nnnc2-c2cccc(CSc3ccc4ccccc4n3)c2)c1` yielded a pKB in assay [1] of 6.2.

Regarding `CCCCCCCCCCOc1ccc(-c2nnn(CCCCc3nnn[nH]3)n2)cc1`, the pKB in assay [2] amounted to 5.09.

As for `c1ccc(CCCCCOc2ccc(-c3nnn(CCCCc4nnn[nH]4)n3)cc2)cc1`, the pKB in assay [1] was 5.9.

`O=C(O)c1ccccc1Cn1nnc(-c2cccc(CSc3ccc4ccccc4n3)c2)n1` registered a negative-log KB (pKB) in assay [1] of 7.02.

Take `c1ccc(CCCCOc2ccc(-c3nnn(CCCCCCCCc4nnn[nH]4)n3)cc2)cc1`: the negative logarithm of the KB (pKB) in assay [1] amounted to 5.7.

Compound `O=C(O)c1ccccc1Cn1nnc(-c2ccc(CSc3ccc4ccccc4n3)cc2)n1` returned a pKB in assay [1] of 5.87.

In turn, `CCCOc1ccc(-c2nnn(CCCCc3nnn[nH]3)n2)cc1` yielded a pKB in assay [1] of 5.52.

The compound `c1ccc(CCCCOc2ccc(-c3nnn(CCCCCCc4nnn[nH]4)n3)cc2)cc1` had a pKB in assay [1] of 6.24.

`FC(F)(F)CCCCCCCOc1ccc(-c2nnn(CCCCc3nnn[nH]3)n2)cc1` registered a negative-log KB (pKB) in assay [2] of 5.43.

Compound `FC(F)(F)CCCCCOc1ccc(-c2nnn(CCCCc3nnn[nH]3)n2)cc1` returned a pKB in assay [2] of 5.82.

Take `c1ccc(CCCCOc2ccc(-c3nnn(CCCc4nnn[nH]4)n3)cc2)cc1`: the pKB in assay [2] was found to be 6.86.

`Cc1ccccc1S(=O)(=O)NC(=O)CCCCn1nnc(-c2ccc(OCCCCc3ccccc3)cc2)n1` displayed a pKB in assay [1] of 5.92.

In turn, `O=C(O)c1cccc(Cn2nnc(-c3cccc(CSc4ccc5ccccc5n4)c3)n2)c1` gave a pKB in assay [1] of 5.62.

In turn, `c1ccc(CCCCOc2ccc(-c3nnn(CCCCCc4nnn[nH]4)n3)cc2)cc1` gave a pKB in assay [2] of 6.54.

As for `FC(F)(F)CCCCOc1ccc(-c2nnn(CCCCc3nnn[nH]3)n2)cc1`, the negative logarithm of the KB (pKB) in assay [1] is 5.92.

Turning to `Cc1ccccc1S(=O)(=O)NC(=O)NC(=O)CCCCn1nnc(-c2ccc(OCCCCc3ccccc3)cc2)n1`, in assay [1], the pKB stood at 5.86.

The compound `c1cc(CSc2ccc3ccccc3n2)cc(-c2nnn(CCCCc3nnn[nH]3)n2)c1` displayed a pKB in assay [1] of 6.57.

Consider `c1ccc(CCCOc2ccc(-c3nnn(CCCCc4nnn[nH]4)n3)cc2)cc1`, for which the negative logarithm of the KB (pKB) in assay [1] was 6.79.

As for `c1ccc(CCCCCCOc2ccc(-c3nnn(CCCCc4nnn[nH]4)n3)cc2)cc1`, in assay [2], the pKB stood at 5.83.

Consider `c1ccc2nc(COc3ccc(-c4nnn(CCCCc5nnn[nH]5)n4)cc3)ccc2c1`, for which the pKB in assay [2] was 6.68.

As to `c1ccc(CCCCOc2ccc(-c3nn[nH]n3)cc2)cc1`, the negative logarithm of the KB (pKB) in assay [1] is 5.92.

In the case of `N#CNC(=O)CCCCn1nnc(-c2ccc(OCCCCc3ccccc3)cc2)n1`, the pKB in assay [1] came out at 6.1.

Compound `NC(=O)CCCCn1nnc(-c2ccc(OCCCCc3ccccc3)cc2)n1` gave a pKB in assay [2] of 5.41.

The compound `c1ccc2oc(COc3ccc(-c4nnn(CCCCc5nnn[nH]5)n4)cc3)cc2c1` had a negative-log KB (pKB) in assay [2] of 6.36.

In turn, `O=C(O)CCCCn1nnc(-c2ccc(OCCCCc3ccccc3)cc2)n1` displayed a pKB in assay [2] of 5.97.

`c1ccc(CCCCOc2ccc(-c3nnn(CCCCc4nnn[nH]4)n3)cc2)cc1` had a pKB in assay [1] of 6.91.

`c1ccc(CCCCOc2ccc(-c3nnnn3CCCCc3nnn[nH]3)cc2)cc1`: in assay [1], the pKB came out at 6.31.

`c1ccc(CCOc2ccc(-c3nnn(CCCCc4nnn[nH]4)n3)cc2)cc1` yielded a pKB in assay [1] of 6.51.

In turn, `O=C(O)c1ccc(Cn2nnc(-c3cccc(CSc4ccc5ccccc5n4)c3)n2)cc1` came in with a pKB in assay [1] of 5.88.

For the compound `c1ccc(CCCCOc2cccc(-c3nnn(CCCCc4nnn[nH]4)n3)c2)cc1`, the pKB in assay [1] stood at 5.38.

`c1ccc(CCCCOc2ccc(-c3nnn(CCCCCCCc4nnn[nH]4)n3)cc2)cc1` had a pKB in assay [1] of 5.96.

(Values after ChEMBL document CHEMBL1125417, “Development of a series of phenyltetrazole leukotriene D4 (LTD4) receptor antagonists” (J Med Chem, 1992).)
